# Calls of active or inactive are those of the source.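 Rule for the calls, unless noted: active = viability at or below 30% in both replicate assays; inconclusive = viability at or below 30% in just one of the two assays; inactive = the rest.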
# Legend:
# [1] = reducers of endogenous Her2 protein level, primary screen, SKBR3 breast tumor cells, AlphaScreen, ATP viability (AID 461;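 active = Her2 level under about 52% in both replicate screens, with viability over 70% of control, limit read from the data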;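 for Her2 level: lower value means less Her2 protein in the cells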;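 for viability: percent of carrier control wells set as 100% viability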); conditions: 18-24 h, measured here: SKBR3 viability, ATP luminescence, at 10 µM
# [2] = target: Receptor tyrosine-protein kinase erbB-2 (Homo sapiens) (UniProt P04626); assay: as above; conditions: 18-24 h, at 10 µM, stronger effect = lower value
# Sequence of Receptor tyrosine-protein kinase erbB-2 (Homo sapiens) (P04626 whole entry, looked up): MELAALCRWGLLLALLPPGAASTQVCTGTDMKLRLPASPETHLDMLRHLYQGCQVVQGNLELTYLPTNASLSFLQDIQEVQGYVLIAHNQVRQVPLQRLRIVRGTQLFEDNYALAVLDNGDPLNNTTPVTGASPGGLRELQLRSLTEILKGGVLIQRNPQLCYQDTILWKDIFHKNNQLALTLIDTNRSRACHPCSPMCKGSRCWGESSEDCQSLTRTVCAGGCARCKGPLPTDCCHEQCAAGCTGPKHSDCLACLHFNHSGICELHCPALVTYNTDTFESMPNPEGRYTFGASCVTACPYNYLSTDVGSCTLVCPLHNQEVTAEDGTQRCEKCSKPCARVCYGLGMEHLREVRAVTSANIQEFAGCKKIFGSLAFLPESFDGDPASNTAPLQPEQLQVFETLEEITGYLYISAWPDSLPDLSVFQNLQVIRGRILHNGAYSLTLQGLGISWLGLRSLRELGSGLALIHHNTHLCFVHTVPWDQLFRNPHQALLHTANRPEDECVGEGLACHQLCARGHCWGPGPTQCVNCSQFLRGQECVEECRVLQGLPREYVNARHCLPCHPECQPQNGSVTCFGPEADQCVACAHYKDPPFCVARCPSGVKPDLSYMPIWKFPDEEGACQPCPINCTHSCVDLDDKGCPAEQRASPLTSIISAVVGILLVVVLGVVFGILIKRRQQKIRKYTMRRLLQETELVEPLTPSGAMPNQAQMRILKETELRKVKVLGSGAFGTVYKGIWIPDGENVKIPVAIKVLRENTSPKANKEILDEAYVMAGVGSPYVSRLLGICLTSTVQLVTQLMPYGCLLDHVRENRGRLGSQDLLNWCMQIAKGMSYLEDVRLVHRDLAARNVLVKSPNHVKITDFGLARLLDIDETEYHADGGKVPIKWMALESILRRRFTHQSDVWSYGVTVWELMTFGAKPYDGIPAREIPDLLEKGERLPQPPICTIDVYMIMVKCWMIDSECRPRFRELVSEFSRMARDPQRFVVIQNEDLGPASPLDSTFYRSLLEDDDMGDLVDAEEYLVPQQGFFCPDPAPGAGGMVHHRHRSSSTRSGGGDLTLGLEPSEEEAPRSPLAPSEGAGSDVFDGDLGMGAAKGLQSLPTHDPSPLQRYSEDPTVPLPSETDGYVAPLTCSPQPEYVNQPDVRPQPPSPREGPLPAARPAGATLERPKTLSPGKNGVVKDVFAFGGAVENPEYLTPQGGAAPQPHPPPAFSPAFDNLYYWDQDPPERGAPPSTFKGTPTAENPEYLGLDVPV
# [3] = SK-BR-3 cell growth inhibitors, pilot screen, 24 h, human (AID 572;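 active = viability at or below 10% of carrier control in both of two separate runs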;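 note: compound exposure lasted between 18 and 24 h rather than exactly 24 h; 100% = carrier-treated control wells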); conditions: SK-BR-3 viability, CellTiter-Glo luminescence, at 10 µM, stronger effect = lower value
# [4] = HUVEC growth inhibition – cell-based, human, primary screen (AID 575); conditions: HUVEC proliferation, CellTiter-Glo luminescence, 72 h; at 10 µM; stronger effect = lower value;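 note: 100% = median of untreated cell wells with 0.1% DMSO on each plate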
# How it was run: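 Test system: HUVEC primary cells. Quantity: 1250 endothelial cells in each well. Dosing: single-point 10 µM, DMSO 0.1% final. Incubation: 72 h treatment at 37 °C. Measured by: CTG luminescence. Control set: DMSO cell controls and MePR drug controls. Plate: collagen-coated 384-well format.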
# [5] = growth inhibitors of H69AR lung tumor, primary screen, human, duplicate replicates (AID 580;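 active = viability at or under a set limit in both replicates, limit being median viability minus 3 SD, cut at about 48% in these data, passing the limit was not always enough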;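 note: 100% = mean luminescence of untreated wells and 0% = no signal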); conditions: H69AR lung tumor cells viability, ATP luminescence, 72 h; at 10 µM; stronger effect = lower value
# [6] = reversal of MRP1-mediated doxorubicin resistance, pilot screen, H69AR cells, doxorubicin co-treatment (AID 601;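 active = viability loss from added drug above about 55%, and viability with drug at most 40%, in both replicates, limit read from the data, passing the limit was not always enough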); conditions: CellTiter-Glo, 72 h, at 10 µM; for differential viability (reversal): stronger effect = higher value
# [7] = 384-well plate pilot, post-Golgi transport modulator project, inhibition of yeast transport mutant growth (AID 636; in the data active = inhibition above about 31%); conditions: absorbance 615 nm, about 18 h, stronger effect = higher value
# [8] = growth suppression of yeast trafficking mutant, preliminary HTS, modulators of trafficking downstream of Golgi apparatus project, 1536-format plate, OD 615 nm (AID 637; in the data active = inhibition above about 30%); conditions: yeast transport mutant growth, absorbance 615 nm, 18 h; stronger effect = higher value
# [9] = H69AR cells + 2 uM doxorubicin, measured here: viability with 2 uM doxorubicin, stronger effect = lower value
# [10] = H69AR cells, compound alone cytotoxicity
Structure (SMILES),viability [1],Her2 level [2],viability [3],viability [4],viability [5],differential viability (reversal) ([6]; H69AR cells + 2 uM doxorubicin),"viability [6, 9]","viability [6, 10]",inhibition [7],inhibition [8]
COc1cc(OC)c(NC(=O)c2ccco2)cc1Cl,121%,81.5% (inactive),121% (inactive),92.1% (inactive),84.7% (inactive),-12.1% (inactive),96.9%,84.7%,-3.95% (inactive),0% (inactive)
CC(=O)c1c(C)[nH]c(C(=O)Nc2ccc3c(c2)OCCO3)c1C,102%,92% (inactive),102% (inactive),86.1% (inactive),92.9% (inactive),18.1% (inactive),74.8%,92.9%,-0.26% (inactive),2.42% (inactive)
CC1CCc2c(sc(N)c2C(N)=O)C1 (stereo not given),95.5%,81% (inactive),95.5% (inactive),86.7% (inactive),91.5% (inactive),6.62% (inactive),84.9%,91.5%,-0.26% (inactive),4.5% (inactive)
Cc1cc(C)n(S(=O)(=O)Cc2ccccc2)n1,102%,135% (inactive),102% (inactive),97.4% (inactive),92.2% (inactive),-0.205% (inactive),92.4%,92.2%,-6.32% (inactive),4.59% (inactive)
O=C(O)CCCCCNc1nc(=S)[nH]c2ccccc12,107%,99% (inactive),107% (inactive),99.7% (inactive),89.3% (inactive),10.3% (inactive),79%,89.3%,-5.92% (inactive),-1.59% (inactive)
O=[n+]1c2c(n([O-])c3cc(F)c(N4CCCC4)cc31)CCC2,101%,86.5% (inactive),101% (inactive),90.6% (inactive),74% (inactive),5.59% (inactive),68.4%,74%,-2.57% (inactive),1.9% (inactive)
COc1ccc(NC(=O)CS(=O)CC(=O)Nc2cc(Cl)ccc2OC)cc1 (stereo not given),91.5%,106% (inactive),91.5% (inactive),80.8% (inactive),90.9% (inactive),-1.21% (inactive),92.1%,90.9%,-4.36% (inactive),-3.67% (inactive)
CCCn1c(-c2ccc(F)cc2)cnc1SCC(=O)O,128%,98.5% (inactive),128% (inactive),101% (inactive),84.8% (inactive),3.56% (inactive),81.2%,84.8%,-3.33% (inactive),2.79% (inactive)
CCC(c1nnnn1C(C)(C)C)N1CCN(C2CCCC2)CC1 (stereo not given),98.5%,114% (inactive),98.5% (inactive),103% (inactive),107% (inactive),17.5% (inactive),89.3%,107%,1.2% (inactive),4.59% (inactive)
O=C(NCc1cccnc1)C1CCCN(S(=O)(=O)c2ccc(Cl)cc2)C1 (stereo not given),102%,96% (inactive),102% (inactive),77.1% (inactive),86.9% (inactive),1.95% (inactive),84.9%,86.9%,-2.57% (inactive),-1.75% (inactive)
COc1ccccc1N1CCN(C(=O)c2c(-c3c(Cl)cccc3Cl)noc2C)CC1,104%,82.5% (inactive),104% (inactive),79% (inactive),105% (inactive),15% (inactive),90.3%,105%,-5.95% (inactive),2.46% (inactive)
Cc1nc2ccc(NC(=O)N3CCSCC3)cc2s1,89.5%,107% (inactive),89.5% (inactive),108% (inactive),94.3% (inactive),-5.83% (inactive),100%,94.3%,1.84% (inactive),8.89% (inactive)
O=C(CSc1nnc(Cc2ccccc2)n1C1CCCCC1)N1CCOCC1,92.5%,110% (inactive),92.5% (inactive),97.9% (inactive),95.6% (inactive),6.44% (inactive),89.2%,95.6%,-3.03% (inactive),-3.97% (inactive)
COCCNC(=O)CN1CCN(C(c2ccccc2)c2ccccc2)CC1,86%,117% (inactive),86% (inactive),84.3% (inactive),93.1% (inactive),0.91% (inactive),92.2%,93.1%,-0.39% (inactive),-5.08% (inactive)
CC(C)OC(=O)CSc1nc2cccnc2n1C1CCCCC1,124%,93.5% (inactive),124% (inactive),112% (inactive),95.3% (inactive),5.92% (inactive),89.4%,95.3%,-5.33% (inactive),3.44% (inactive)
CC1CCN(CC(O)COC2CCC(C(C)(C)C)CC2)CC1 (stereo not given),82%,76% (inactive),82% (inactive),73.8% (inactive),74.5% (inactive),3.15% (inactive),71.4%,74.5%,97.8% (active),84.4% (active)
CCN(CC)CCn1c2ccccc2c2nc(C)sc21,113%,96.5% (inactive),113% (inactive),104% (inactive),92.6% (inactive),-7.46% (inactive),100%,92.6%,-5.32% (inactive),-2.54% (inactive)
O=c1oc2ccccc2c(O)c1C=NCc1ccccn1,88%,93.5% (inactive),88% (inactive),67.6% (inactive),76.8% (inactive),-10.5% (inactive),87.3%,76.8%,-8.11% (inactive),-5.57% (inactive)
CCOC(=O)N1CCN(C(=O)C2c3cc(OC)c(OC)cc3C(=O)N3CCc4ccccc4C23)CC1 (stereo not given),116%,97% (inactive),116% (inactive),102% (inactive),95.7% (inactive),-0.775% (inactive),96.4%,95.7%,-6.4% (inactive),0.49% (inactive)
Nc1cc(C(=O)O)ccc1Nc1ccc(F)c(F)c1,88%,112% (inactive),88% (inactive),89.2% (inactive),105% (inactive),10.3% (inactive),94.3%,105%,2.4% (inactive),4.75% (inactive)
CCOC(=O)c1[nH]nc(N)c1NC(=O)c1ccc(Cl)cc1Cl,79.5%,120% (inactive),79.5% (inactive),89.9% (inactive),87.8% (inactive),3.99% (inactive),83.8%,87.8%,3.6% (inactive),8.89% (inactive)
COCCNC(=O)C(c1ccc(O)cc1)N(Cc1ccco1)C(=O)CCC(=O)Nc1nccs1 (stereo not given),81.5%,104% (inactive),81.5% (inactive),104% (inactive),99.5% (inactive),11.1% (inactive),88.3%,99.5%,-0.81% (inactive),-6.23% (inactive)
Cc1ccc(-c2nc(=S)c3c(n2Cc2ccco2)CCCC3)cc1,79%,79% (inactive),79% (inactive),86.9% (inactive),10.3% (active),-0.31% (inactive),10.6%,10.3%,-1.47% (inactive),-5.32% (inactive)
COc1cccc(CNC(=O)C2CCN(c3cnccn3)CC2)c1,87.5%,118% (inactive),87.5% (inactive),88.4% (inactive),96.2% (inactive),8.93% (inactive),87.3%,96.2%,-4.67% (inactive),16.8% (inactive)
Cn1c(=O)c2nc(Cl)n(Cc3ccc(Cl)cc3Cl)c2n(C)c1=O,96%,75% (inactive),96% (inactive),105% (inactive),88.3% (inactive),12.5% (inactive),75.9%,88.3%,-3.2% (inactive),7.58% (inactive)
O=C(CN1C(=O)c2ccccc2S1(=O)=O)NCc1ccccn1,94%,92% (inactive),94% (inactive),86.1% (inactive),98.5% (inactive),0.67% (inactive),97.8%,98.5%,-1.43% (inactive),1.11% (inactive)
CCCC1(C(=O)OCC)NC(c2ccc(N(C)C)cc2)C2C(=O)N(c3ccc(F)cc3)C(=O)C21 (stereo not given),90%,97% (inactive),90% (inactive),104% (inactive),112% (inactive),13.8% (inactive),98.2%,112%,0% (inactive),-2.67% (inactive)
COC(=O)c1cc(Br)c(=O)n(-c2nccs2)c1,121%,93.5% (inactive),121% (inactive),107% (inactive),96.5% (inactive),9.32% (inactive),87.2%,96.5%,-4.27% (inactive),-6.39% (inactive)

# — PubChem BioAssay
